The full list was thinned out, with hits kept by preference.
PTEN del growth: growth suppression of PTEN-null HCT116, primary screen, cell-based, CellTiter-Glo; HCT116 PTEN-null viability, 60 h; stronger effect = lower value; viability, % at 10 µM; actives 1.2% (n = 140,000);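 active = viability at or below a set limit, 4 SD under the median of all tested compounds, cut at about 3.7% in these data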;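 also: PTEN knockout HCT116 line with beta catenin targeted HCT116 as companion control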
bCat KO growth: primary screen for growth suppressors in beta-catenin knockout HCT116 cells (colon tumor, human); HCT116 beta-catenin knockout viability, CellTiter-Glo, 60 h; stronger effect = lower value; actives 1.5% (n = 140,000); AID 818, 2007; viability, % at 10 µM;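 active = viability at or under a set limit, the compound median less 4 SD, cut at about 6% in these data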;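 also: 0% = Hyamine 1622 control at 20 µM and 100% = untreated cell control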
Lung fibro prol: antiproliferative effect on LL 47 fibroblasts – human, LL 47 cells, CellTiter-Glo luminescence, primary screen; LL 47 human lung fibroblast viability, ATP luminescence; stronger effect = lower value; viability, % at 10 µM; actives 1.1% (n = 85,000); AID 719, 2007;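 active = viability at or below 50% in the single dose screen; inactive = viability above 50%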;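 also: compound exposure lasted 72 h before the ATP readout; 100% = median luminescence of untreated cell-only wells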
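Test system: LL 47 human lung fibroblasts / Quantity: 1,150 cells in each well / Medium: IMEM growth medium with 15% fetal bovine serum / Incubation: 72 h compound exposure at 37 °C after overnight plating / Detection: CellTiter-Glo luminescence measuring cellular ATP / Read-out: % viability versus median cells-only luminescence / Benchmarks: cell-only wells, no compound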
HUVEC prolif 384: inhibitors of HUVEC proliferation, primary screen, cell-based, 384-well | CellTiter-Glo luminescence, 72 h; stronger effect = lower value | viability, % at 10 µM (by protocol) | actives 1.1% (n = 86,000);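 active = viability at or below 30%; inactive = viability above 30%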;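 also: 100% = median luminescence of DMSO-only cell control wells on each plate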
H69AR inhibit: proliferation blockers of H69AR lung cancer cells, primary screen, cell-based, human, 86K library; H69AR lung tumor viability, ATP luminescence, 72 h; stronger effect = lower value; actives 6% (n = 85,000); AID 598, 2007; viability, % at 10 µM;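 active = viability at or below 40%; inactive = viability above 40%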;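 also: multidrug resistant small cell line overexpressing MRP-1 efflux transporter; 100% = mean luminescence of untreated control wells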
Pyk2 oligo antag: antagonists of Pyk2 self-association, primary screen, Q293 cells, FERM NanoBiT luminescence, HTS. Protein-tyrosine kinase 2-beta (Homo sapiens), Q14289. stronger effect = lower value. actives 0.83% (n = 99,000). AID 1347419, 2020. z-score (the deposit names both 25 µM and 10 µM);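 active = Z-score of -3 or lower, scaled per plate to the spread of control and sample wells; inactive = z-score above -3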;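 also: negative z-score means lost luminescence so less FERM oligomerization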
Target sequence (Q14289 whole entry, looked up): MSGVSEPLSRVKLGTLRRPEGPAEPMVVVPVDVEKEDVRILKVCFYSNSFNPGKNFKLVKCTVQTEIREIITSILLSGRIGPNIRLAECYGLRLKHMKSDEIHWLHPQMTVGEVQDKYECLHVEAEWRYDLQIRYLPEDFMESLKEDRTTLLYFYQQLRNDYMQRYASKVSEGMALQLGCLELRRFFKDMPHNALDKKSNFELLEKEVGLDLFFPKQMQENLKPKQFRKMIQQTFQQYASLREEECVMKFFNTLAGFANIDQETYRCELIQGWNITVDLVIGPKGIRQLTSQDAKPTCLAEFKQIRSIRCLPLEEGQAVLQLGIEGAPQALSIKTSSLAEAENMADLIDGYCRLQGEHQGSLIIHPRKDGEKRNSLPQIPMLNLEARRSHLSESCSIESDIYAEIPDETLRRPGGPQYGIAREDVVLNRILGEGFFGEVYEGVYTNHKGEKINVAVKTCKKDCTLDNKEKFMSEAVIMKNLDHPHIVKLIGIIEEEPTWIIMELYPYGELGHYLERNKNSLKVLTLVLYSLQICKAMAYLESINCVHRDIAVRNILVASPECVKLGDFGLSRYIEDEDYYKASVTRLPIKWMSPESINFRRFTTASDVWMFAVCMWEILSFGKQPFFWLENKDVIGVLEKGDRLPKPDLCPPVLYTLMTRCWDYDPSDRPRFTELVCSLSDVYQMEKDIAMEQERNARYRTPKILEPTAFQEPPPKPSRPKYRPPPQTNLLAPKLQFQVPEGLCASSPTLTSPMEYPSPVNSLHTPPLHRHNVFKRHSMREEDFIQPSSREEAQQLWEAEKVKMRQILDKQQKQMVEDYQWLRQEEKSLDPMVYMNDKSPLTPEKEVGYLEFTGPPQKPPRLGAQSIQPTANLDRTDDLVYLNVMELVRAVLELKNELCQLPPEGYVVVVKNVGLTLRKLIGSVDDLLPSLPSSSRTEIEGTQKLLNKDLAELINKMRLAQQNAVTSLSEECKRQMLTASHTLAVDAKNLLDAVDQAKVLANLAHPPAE
Starred values were filed as active, the others as inactive; · = not tested or not shown.

SMILES | PTEN del growth | bCat KO growth | Lung fibro prol | HUVEC prolif 384 | H69AR inhibit | Pyk2 oligo antag
COc1ccc(-c2nc(=S)c3c([nH]2)Oc2ccc(C)cc2C3)cc1O | 88 | 97 | · | · | · | ·
CCc1ccc(N2C(=O)CC(NNc3nc4ccccc4s3)C2=O)cc1 (stereo unspecified) | 81 | 92 | · | · | · | ·
O=C(Oc1ccc(Cl)c2cccnc12)c1cccc([N+](=O)[O-])c1 | 22 | 26 | · | · | · | ·
c1ccc2c(c1)OCC(c1nnc3sc(-c4ccc5c(c4)OCO5)nn13)O2 (stereo unspecified) | 102 | 96 | 104 | 91 | 82 | -0.42
COc1cc2c3nnc(-c4ccc(F)cc4)c-3cn(Cc3ccc(C)cc3)c2cc1OC | 97 | 85 | 68 | 38 | 43 | ·
Cc1cc(NCCN2CCOCC2)n2ncc(-c3ccccc3)c2n1 | 80 | 75 | 93 | 96 | 25* | 0.09
Oc1ccc(Nc2nc3ccccc3nc2Nc2ccc(O)cc2)cc1 | 1.6* | 1.8* | 4.0* | 32 | 2.3* | -4.4*
CCOc1cc(-c2c(C)c(CC)nc(N)c2C#N)ccc1O | 79 | 90 | 96 | 92 | 36* | -1.8
COc1ccc(-c2coc3cc(OC)cc(O)c3c2=O)cc1 | 88 | 78 | 99 | 111 | 88 | 1
CCn1c(SCC(=O)Nc2nccs2)nnc1-c1cc2cccc(OC)c2o1 | 82 | 94 | 106 | 109 | 96 | 1
CCOC(=O)C1=C(N)n2c(s/c(=C/c3ccco3)c2=O)=C(C(=O)OC)C1c1ccco1 (stereo unspecified) | 2.4* | 2.2* | 80 | 13* | 4.8* | -0.17
N#Cc1ccccc1Sc1ccccc1C(=O)Nc1ccc(Br)cc1 | 82 | 89 | · | · | · | -3.5*
CC(=O)NC(Cc1c[nH]c2ccccc12)C(=O)OCC(=O)Nc1cc(C)on1 (stereo unspecified) | 81 | 82 | 95 | 102 | 82 | -0.29
CCOC(=O)/C(C#N)=C\c1ccc(OCC(=O)Nc2ccc(C)cc2C)c(OC)c1 | 64 | 60 | · | · | · | -0.21
O=C(c1c(F)c(F)c(F)c(F)c1F)N1CCc2ccccc21 | · | · | 101 | 94 | 97 | 0.12
N#Cc1nc(COc2ccccc2)oc1NCCN1CCOCC1 | 88 | 102 | · | · | · | 0.62
O=C(N/N=C/c1ccc2c(c1)OCO2)c1sc2cc(Cl)ccc2c1Cl | 2.1* | 6 | · | · | · | ·
CC(C)NC(=O)NC(=O)COc1ccc(Br)cc1Br | 98 | 89 | · | · | · | ·
S=C(Nc1ccc(Cl)cc1)c1sc(N2CCCCC2)nc1N1CCOCC1 | 83 | 87 | · | · | · | 0.88
CC(=O)C(C(C)=O)c1c(Cl)c(O)c(O)c2c(C(=O)c3ccccc3)coc12 | 66 | 62 | 47* | 66 | 1.6* | -2.9
COc1cccc(C(=O)N/N=C/C(Br)=C/c2ccccc2)c1 | 1.7* | 2.8* | · | · | · | ·
Cc1csc(-c2cnn(-c3ccccc3)c2NC(=O)c2ccc(C(F)(F)F)cc2)n1 | 84 | 95 | 101 | 93 | 76 | -0.78
Clc1cccc(Cl)c1COn1nnc2ccccc21 | 19 | 14 | 63 | 41 | 35* | -0.73
CCOC(=O)N1CCN(C(=O)C2CCN(S(=O)(=O)c3ccc(C)cc3)CC2)CC1 | 101 | 103 | 103 | 98 | 96 | 2
COc1ccc(-c2cc(C(F)(F)F)n3ncc(C(=O)NCC4CCCO4)c3n2)cc1 (stereo unspecified) | 61 | 72 | 97 | 99 | 20* | 0.65
SMILES | PTEN del growth | bCat KO growth | Lung fibro prol | HUVEC prolif 384 | H69AR inhibit | Pyk2 oligo antag
Cc1ccccc1Cn1nc(C)c(NC(=O)C2c3ccccc3Oc3ccccc32)c1C | 84 | 85 | · | · | · | ·
CCN(Cc1ccccc1)S(=O)(=O)c1ccc(C(=O)N2CCN(c3nc4ccccc4s3)CC2)cc1 | 58 | 58 | · | · | · | -0.8
CCCN(CCC)C(=O)C[n+]1cccc(/C=N/O)c1 | 92 | 93 | · | · | · | ·
CCC(C)NC(=O)COC(=O)c1cc([N+](=O)[O-])ccc1Sc1nc(C)cs1 (stereo unspecified) | 87 | 79 | · | · | · | -0.34
O=c1oc2c3c4c(cc2cc1-c1nc2ccccc2[nH]1)CCCN4CCC3 | · | · | 84 | 56 | 1.5* | ·
CC(NC(=O)Nn1cnnc1)(C(F)(F)F)C(F)(F)F | 97 | 102 | 97 | 90 | 96 | 0
O=S1(=O)c2ccccc2N=NN1Cc1ccc(Cl)c(Cl)c1 | 86 | 84 | 8.7* | 31 | 1.6* | ·
Cc1c(NC(=O)Cn2nc(C(=O)O)c3ccccc3c2=O)c(=O)n(-c2ccccc2)n1C | 110 | 94 | 102 | 92 | 99 | -4*
COc1cc(Br)cc2cc(C(=O)OC3CCN(C)CC3)c(=O)oc12 | · | · | 101 | 95 | 36* | -0.04
Cc1cc(NCCCn2ccnc2)n2nc(C)c(-c3ccccc3)c2n1 | 90 | 84 | 93 | 72 | 41 | -0.25
CCOC(=O)c1c(C2COc3ccccc3O2)csc1NC(=O)c1ccco1 (stereo unspecified) | 81 | 75 | 102 | 83 | 31* | 0.16
Cc1ccc(S(=O)(=O)N2c3ccccc3-c3c(ssc3=S)C2(C)C)cc1 | 66 | 72 | · | · | · | -1.4
O=C(/C=C/c1ccccc1F)c1ccoc1 | 8 | 5.3* | · | · | · | -0.72
N#Cc1c(N)nc2c(c1-c1ccc3c(c1)OCO3)CCCCCC2 | 95 | 106 | 95 | 104 | 67 | -0.01
COc1cc(C2c3c(n[nH]c3C)C(=O)N2c2ccc(C)cc2)ccc1O (stereo unspecified) | 100 | 82 | 60 | 93 | 107 | -1
CCCOc1ccccc1C1CC(=O)NC2=C1C(=O)CCC2 (stereo unspecified) | 19 | 19 | 66 | 66 | 86 | -0.18
Cc1nnc(SCC(=O)c2ccccc2)n1Cc1ccccc1 | 94 | 90 | · | · | · | ·
CCOc1cc2[nH]c(=O)n(Cc3cccc(OC)c3)c(=O)c2cc1OCC | 27 | 39 | 95 | 101 | 21* | -0.39
CN(Cc1ccccc1)S(=O)(=O)c1ccc(S(=O)(=O)N(Cc2ccc(F)cc2)C2CCCC2)cc1 | 88 | 85 | 99 | 87 | 32* | 0.64
CCOC(=O)CNC(=O)C(=O)c1c(O)[nH]c2ccccc12 | 105 | 87 | 48* | 97 | 92 | -0.06
CCCc1cc(=O)oc2cc(OCC(=O)N3CCc4ccccc43)ccc12 | 94 | 89 | 93 | 57 | 89 | 0.17
Cc1cc2cc(C#N)c(N3CCN(S(C)(=O)=O)CC3)nc2cc1C | 98 | 96 | · | · | · | ·
Cc1ccc(-n2c(C)cc(C(=O)CSc3n[nH]c(N)n3)c2C)cc1 | 60 | 48 | 88 | 89 | 32* | -0.66
CCC(CO)NCc1cc(OC)c(OCC(=O)NCCc2ccccc2)cc1Br (stereo unspecified) | 99 | 95 | · | · | · | ·
Cc1ccc(S(=O)(=O)Nc2cccc(-c3cn4ccsc4n3)c2)cc1 | 33 | 40 | 88 | 70 | 30* | -0.77

Assay outcomes from PubChem.
